From ChEMBL document CHEMBL1140712 (J Med Chem, 2008) come the findings set out here.

In data set [1] the test system is Rattus norvegicus. Nature of the data set: Reduction of food intake in Sprague-Dawley rat at 12.5 umol/kg, po after 2 hrs relative to control. Type of data set: functional. An outline of the steps: (§1)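 Male Sprague-Dawley rats, caged singly, kept 2 weeks on a reverse light cycle, freely fed, eight per group. Oral gavage of vehicle or compound 1 h before the dark cycle. Food intake measured 2 h postdose and compared with vehicle control.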

Data set [2] deals with Rattus norvegicus. As to the kind of experiment: Reduction of food intake in Sprague-Dawley rat at 25 umol/kg, po after 2 hrs relative to control. It is filed as functional. An outline of the steps:
as §1

Data set [3] has as its system Rattus norvegicus. As to the kind of experiment: Reduction of food intake in Sprague-Dawley rat at 50 umol/kg, po after 2 hrs relative to control. It is filed as functional. A digest of the protocol:
as §1

Data set [4] relates to Rattus norvegicus. As to the kind of experiment: Reduction of food intake in Sprague-Dawley rat at 100 umol/kg, po after 2 hrs relative to control. Type of data set: functional. An outline of the steps: as §1
For data set [5], the species on record is Rattus norvegicus. As to the kind of experiment: Reduction of food intake in Sprague-Dawley rat after 6 hrs relative to control. Type of data set: functional. A digest of the protocol:
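Male Sprague-Dawley rats, individually caged after 2 weeks on a reverse light cycle, freely fed, eight per group. Dosed by oral gavage 1 h before the dark cycle. Food intake measured 6 h postdose versus vehicle-treated rats.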

A short description of data set [6]: Half life in Sprague-Dawley rat at 5 mg/kg, iv. It is filed as ADME, organism-based. On the set-up: dose 5 mg/kg, route intravenous. Particulars: in vivo.
Data set [7] in a line: Half life in Sprague-Dawley rat at 10 mg/kg, po. Also noted: dose 10 mg/kg, route oral. Particulars: in vivo. It is filed as ADME, organism-based.
Data set [8] in a line: Clearance in Sprague-Dawley rat at 5 mg/kg, iv. On the set-up: dose 5 mg/kg, route intravenous. Type of data set: ADME, organism-based. Particulars: in vivo.
Data set [9] can be described thus: Volume of distribution at steady state in Sprague-Dawley rat at 5 mg/kg, iv. It is filed as ADME, organism-based. Also noted: dose 5 mg/kg, route intravenous. Particulars: in vivo, read-out: Vdss.
Data set [10] is described as follows: Tmax in Sprague-Dawley rat at 10 mg/kg, po. It is filed as ADME, organism-based. On the set-up: dose 10 mg/kg, route oral. Particulars: in vivo.
A short description of data set [11]: Cmax in Sprague-Dawley rat at 10 mg/kg, po. Type of data set: ADME, organism-based. Also noted: dose 10 mg/kg, route oral. Particulars: in vivo.
Data set [12] is described as follows: AUC (0-infinity) in Sprague-Dawley rat at 5 mg/kg, iv. Type of data set: ADME, organism-based. Also noted: time infinity, dose 5 mg/kg, route intravenous. Particulars: plasma.
A short description of data set [13]: AUC (0-infinity) in Sprague-Dawley rat at 10 mg/kg, po. It is filed as ADME, organism-based. On the set-up: time infinity, dose 10 mg/kg, route oral. Particulars: plasma.
Data set [14] is described as follows: Oral bioavailability in Sprague-Dawley rat at 10 mg/kg. Particulars: in vivo. It is filed as ADME, organism-based.
Data set [15] deals with Rattus norvegicus. Nature of the data set: Reduction of body weight in Sprague-Dawley rat at 36 mg/kg, po, bid after 28 days relative to control. It is filed as functional. Also noted: scale not given: the % may be the effect or the level left. A digest of the protocol:
(§2)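 Adult male Sprague-Dawley rats (250–400 g), caged separately with free access to food and water. Oral gavage of vehicle or drug for 28 days, with arms of 9, 18 and 36 mg/kg twice daily and 18 mg/kg once daily. Daily food intake and body weight recorded and compared with vehicle control.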

Data set [16] deals with Rattus norvegicus. Nature of the data set: Reduction of body weight in Sprague-Dawley rat at 18 mg/kg, po, qd after 28 days relative to control. On the set-up: scale not given: the % may be the effect or the level left. It is filed as functional. A digest of the protocol: as §2
Data set [17] deals with Rattus norvegicus. Nature of the data set: Reduction of body weight in Sprague-Dawley rat at 9 mg/kg, po, bid after 28 days relative to control. On the set-up: scale not given: the % may be the effect or the level left. Type of data set: functional. A digest of the protocol:
as §2

Data set [18] concerns Rattus norvegicus. Nature of the data set: Reduction of body weight in Sprague-Dawley rat at 18 mg/kg, po, bid after 28 days relative to control. Type of data set: functional. Also noted: scale not given: the % may be the effect or the level left. An outline of the steps: as §2
For data set [19], the target named is 5-hydroxytryptamine receptor 2A (Homo sapiens, UniProt P28223). Nature of the data set: Agonist activity at human 5HT2A receptor expressed in HEK293 cells assessed as intracellular IP3 accumulation. Type of data set: functional, cell-based. A digest of the protocol: (§3)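 Functional agonist assay read out as [3H]phosphoinositol turnover; potency expressed as pEC50.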
Sequence of 5-hydroxytryptamine receptor 2A (P28223 whole entry): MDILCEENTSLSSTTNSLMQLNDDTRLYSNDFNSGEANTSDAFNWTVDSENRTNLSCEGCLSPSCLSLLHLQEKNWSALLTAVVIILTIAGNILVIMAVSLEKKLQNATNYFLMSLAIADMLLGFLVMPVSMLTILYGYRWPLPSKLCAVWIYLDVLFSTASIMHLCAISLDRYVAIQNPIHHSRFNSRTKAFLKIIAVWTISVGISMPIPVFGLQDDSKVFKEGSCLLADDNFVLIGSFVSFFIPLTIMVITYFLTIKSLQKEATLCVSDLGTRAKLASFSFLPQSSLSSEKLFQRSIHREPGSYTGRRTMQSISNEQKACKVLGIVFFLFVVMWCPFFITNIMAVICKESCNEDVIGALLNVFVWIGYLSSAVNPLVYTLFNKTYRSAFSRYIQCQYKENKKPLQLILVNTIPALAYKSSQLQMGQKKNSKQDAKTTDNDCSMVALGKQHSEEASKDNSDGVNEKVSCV

In data set [20] the target is T1, 5-hydroxytryptamine receptor 2C (Homo sapiens, UniProt P28335).
T1 sequence (P28335 whole entry): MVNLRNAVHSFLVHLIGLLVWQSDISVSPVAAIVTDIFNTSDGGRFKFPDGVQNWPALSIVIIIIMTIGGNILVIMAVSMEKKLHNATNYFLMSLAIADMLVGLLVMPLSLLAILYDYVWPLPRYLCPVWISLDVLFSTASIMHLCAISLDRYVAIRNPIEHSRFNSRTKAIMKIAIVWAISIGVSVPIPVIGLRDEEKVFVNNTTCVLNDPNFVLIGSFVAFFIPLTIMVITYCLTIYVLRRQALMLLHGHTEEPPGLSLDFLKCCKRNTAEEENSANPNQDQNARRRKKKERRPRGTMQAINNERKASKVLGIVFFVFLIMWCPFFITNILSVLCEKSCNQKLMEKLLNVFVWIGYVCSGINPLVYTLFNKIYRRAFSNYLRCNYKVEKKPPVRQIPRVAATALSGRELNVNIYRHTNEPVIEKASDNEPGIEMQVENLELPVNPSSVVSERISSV
As to the kind of experiment: Agonist activity at human 5HT2C receptor expressed in HEK293 cells assessed as intracellular IP3 accumulation. It is filed as functional, cell-based. An outline of the steps:
as §3

For data set [21], the target named is 5-hydroxytryptamine receptor 2B (Homo sapiens, UniProt P41595). As to the kind of experiment: Agonist activity at human 5HT2B receptor expressed in HEK293 cells assessed as intracellular IP3 accumulation. It is filed as functional, cell-based. An outline of the steps: as §3
Sequence of 5-hydroxytryptamine receptor 2B (P41595 whole entry): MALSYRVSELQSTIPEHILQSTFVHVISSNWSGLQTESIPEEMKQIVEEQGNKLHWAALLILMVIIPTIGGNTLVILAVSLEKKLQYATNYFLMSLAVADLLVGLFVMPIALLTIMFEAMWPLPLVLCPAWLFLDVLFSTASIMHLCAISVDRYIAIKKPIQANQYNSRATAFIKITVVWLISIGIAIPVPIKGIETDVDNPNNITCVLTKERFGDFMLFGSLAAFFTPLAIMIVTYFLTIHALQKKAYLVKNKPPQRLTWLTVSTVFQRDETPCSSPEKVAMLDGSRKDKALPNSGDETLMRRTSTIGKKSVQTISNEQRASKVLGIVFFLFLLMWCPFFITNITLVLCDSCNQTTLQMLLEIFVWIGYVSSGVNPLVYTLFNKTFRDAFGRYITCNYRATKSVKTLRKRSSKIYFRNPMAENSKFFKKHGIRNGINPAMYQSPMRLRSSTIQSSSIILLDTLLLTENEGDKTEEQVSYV
Data set [22] addresses Serotonin 2 receptors; 5-HT2a & 5-HT2c (Homo sapiens) (UniProt P28223+P28335). Nature of the data set: Selectivity ratio of pEC50 for human 5HT2A to pEC50 for human 5HT2C.
The species entered for data set [23] is Homo sapiens. As to the kind of experiment: Selectivity ratio of pEC50 for human 5HT2B to pEC50 for human 5HT2C.

Sequence of Serotonin 2 receptors; 5-HT2a & 5-HT2c (Homo sapiens) (P28223 whole entry, looked up, one chain of several): as the sequence (P28223 whole entry) above

Usually inhibition in vivo stands for the drop in the measured response relative to a control, in per cent. A word on the ED50: it is the midpoint of the dose-response relation. Usually half-life stands for how long it takes for the measured level to halve. The term clearance denotes the rate of elimination divided by the concentration. A word on the Tmax: it is the time at which the peak concentration occurs. Broadly, the Cmax is the highest concentration seen after dosing. The term AUC(0-inf) denotes the area under the concentration-time curve extrapolated to infinity. What is called bioavailability is the share of a dose that reaches the circulation, judged against a reference dose that is usually intravenous. Compound `C[C@H]1CNCCc2ccc(Cl)cc21` [LORCASERIN] showed an inhibition in vivo at 12.5 µmol/kg in [1] of 34%. Besides, the inhibition in vivo at 25 µmol/kg in [2] came out at 58%. The same compound yielded an inhibition in vivo at 50 µmol/kg in data set [3] of 77%. In data set [4], the inhibition in vivo at 100 µmol/kg came out at 82%. The compound also came in with a 50% effective dose (ED50) in [5] of 18 mg/kg. The half-life in data set [6] is 3.1 h; in data set [7], 3.7 h. The same compound showed a clearance in [8] of 102 mL/min/kg. In [9], the Vd stood at 18 L/kg. For the same compound, the Tmax in data set [10] was found to be 0.5 h. Further, the Cmax in [11] is 260 ng/mL. The figures for the AUC(0-inf) in [12] and in [13] were 800 ng·h/mL and 1400 ng·h/mL, respectively. In [14], this compound returned a bioavailability of 86%. Further, the Activity in data set [15] amounted to 8.5%; in data set [16], 17.02%; in data set [17], 15.75%; in [18], 14.03%.

In the case of `C[C@@H]1CNCCc2ccc(Cl)cc21`, the inhibition in vivo at 12.5 µmol/kg in data set [1] worked out at 7%. The same compound gave an inhibition in vivo at 25 µmol/kg in data set [2] of 26%. Moreover, the inhibition in vivo at 50 µmol/kg in data set [3] stood at 41%. In [4], the inhibition in vivo at 100 µmol/kg is 73%.

As usually defined, the EC50 is the concentration that produces a half-maximal response. As to `C[C@H]1CNCCc2ccc(C(F)(F)F)cc21`, the 50% effective concentration (EC50) in data set [19] was 126 nM; in data set [20], 7.94 nM; in data set [21] it was 501 nM. The compound further gave an inhibition in vivo at 12.5 µmol/kg in data set [1] of 14%. For the same compound, the inhibition in vivo at 25 µmol/kg in [2] came out at 22%. Moreover, in [3], the inhibition in vivo at 50 µmol/kg came to 41%. Besides, the values for the Selectivity ratio in data set [22] and in data set [23] were 1.2 and 1.8, respectively.
